This note sets out measurements from ChEMBL document CHEMBL1137588, “An evaluation of 3,4-methylenedioxy phenyl replacements in the aminopiperidine chromone class of MCHr1 antagonists” (Bioorg Med Chem Lett, 2007).

For data set [1], the target named is Melanin-concentrating hormone receptor 1 (Homo sapiens, UniProt Q99705). The experiment in a line: Displacement of 125I-MCH from MCH-R1 expressed in IMR-32 cells. The format is cell-based. In general terms: In a radioligand displacement assay an active substance lowers the binding of a labelled ligand.
In data set [2] the target is Melanin-concentrating hormone receptor (Homo sapiens, UniProt Q969V1+Q99705). Kind of data set: Inhibition of MCH-mediated calcium release in IMR-32 cells. The format is functional, cell-based.
Data set [3] concerns the target Voltage-gated inwardly rectifying potassium channel KCNH2 (Homo sapiens, UniProt Q12809).
Another data set has as its target hERG versus MCH receptor (Homo sapiens, UniProt Q12809+Q969V1). The experiment in a line: in vitro.
In data set [4] the target is Beta-2 adrenergic receptor (Homo sapiens) (UniProt P07550). The experiment in a line: Inhibition of adrenergic beta 2 receptor at 10uM.
For data set [5], the target named is Muscarinic acetylcholine receptor M2 (Homo sapiens) (UniProt P08172). The experiment in a line: Inhibition of human muscarinic M2 receptor at 10uM.
The target in data set [6] is 5-hydroxytryptamine receptor 1A (Homo sapiens) (UniProt P08908). Kind of data set: Inhibition of human serotonin 5HT1A receptor at 10uM.
Data set [7] concerns the target Muscarinic acetylcholine receptor M1 (Homo sapiens) (UniProt P11229). Kind of data set: Inhibition of human muscarinic M1 receptor at 10uM.
Data set [8] addresses D(1A) dopamine receptor (Homo sapiens) (UniProt P21728). The experiment in a line: Inhibition of human dopamine D1 receptor at 10uM.
Data set [9] concerns the target Sodium-dependent noradrenaline transporter (Homo sapiens) (UniProt P23975). Kind of data set: Inhibition of human norepinephrine transporter receptor at 10uM.
Data set [10] deals with Histamine H2 receptor (Homo sapiens) (UniProt P25021). The experiment in a line: Inhibition of histamine H2 receptor at 10uM.
For data set [11], the target named is 5-hydroxytryptamine receptor 1B (Homo sapiens) (UniProt P28222). The experiment in a line: Inhibition of serotonin 5HT1B receptor at 10uM.
The target in data set [12] is 5-hydroxytryptamine receptor 2A (Homo sapiens) (UniProt P28223). The experiment in a line: Inhibition of human serotonin 5HT2A receptor at 10uM.
Data set [13] addresses Adenosine receptor A1 (Homo sapiens) (UniProt P30542). Kind of data set: Inhibition of human adenosine A1 receptor at 10uM.
Data set [14] has as its target Histamine H1 receptor (Homo sapiens) (UniProt P35367). The experiment in a line: Inhibition of histamine H1 receptor at 10uM.
Data set [15] concerns the target Kappa-type opioid receptor (Homo sapiens) (UniProt P41145). Kind of data set: Inhibition of human kappa opioid receptor at 10uM.
In data set [16] the target is Sodium-dependent dopamine transporter (Homo sapiens) (UniProt Q01959). Kind of data set: Inhibition of human dopamine transporter at 10uM.
For data set [17], the target named is Sigma non-opioid intracellular receptor 1 (Homo sapiens) (UniProt Q99720). The experiment in a line: Inhibition of sigma receptor at 10uM.
In a further data set the target is Cytochrome P450 3A4 (Homo sapiens, UniProt P08684). The experiment in a line: Inhibition of CYP3A4. The class given is ADME. Summed up:
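Human hepatic microsomes; CYP3A4 activity followed as oxidation of [3H]-terfenadine. IC50 taken as the compound concentration giving competitive inhibition of this oxidation.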

In data set [18] the target is Adrenergic receptor alpha-1 (Homo sapiens) (UniProt P35348+P25100+P35368). Kind of data set: Inhibition of adrenergic alpha 1 receptor at 10uM. The format is protein assay.
Another data set concerns the target L-type calcium channel (Homo sapiens, UniProt O60840+Q01668+Q13698+Q13936). The experiment in a line: Inhibition of L-type calcium channel at 10uM. The class given is protein assay.
For data set [19], the target named is Adrenergic receptor alpha-2 (Homo sapiens) (UniProt P08913+P18825+P18089). The experiment in a line: Inhibition of adrenergic alpha 2 receptor at 10uM. The class given is protein assay.
Data set [20] is described as follows: Inhibition of calcium-activated potassium (SK) channel at 10uM.
Data set [21] is described as follows: Inhibition of sodium channel at 10uM.

Chain of Melanin-concentrating hormone receptor 1 (Q99705 whole entry): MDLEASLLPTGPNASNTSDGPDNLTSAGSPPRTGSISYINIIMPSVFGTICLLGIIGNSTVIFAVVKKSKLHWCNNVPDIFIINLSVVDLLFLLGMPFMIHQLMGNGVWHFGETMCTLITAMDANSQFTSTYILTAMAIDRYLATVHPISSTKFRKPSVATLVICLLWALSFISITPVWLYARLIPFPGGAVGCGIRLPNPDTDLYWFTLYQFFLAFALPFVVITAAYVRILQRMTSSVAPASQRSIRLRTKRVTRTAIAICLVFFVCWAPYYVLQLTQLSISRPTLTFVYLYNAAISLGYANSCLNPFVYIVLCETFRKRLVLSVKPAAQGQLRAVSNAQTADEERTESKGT
Chain of Sigma non-opioid intracellular receptor 1 (Homo sapiens) (Q99720 whole entry): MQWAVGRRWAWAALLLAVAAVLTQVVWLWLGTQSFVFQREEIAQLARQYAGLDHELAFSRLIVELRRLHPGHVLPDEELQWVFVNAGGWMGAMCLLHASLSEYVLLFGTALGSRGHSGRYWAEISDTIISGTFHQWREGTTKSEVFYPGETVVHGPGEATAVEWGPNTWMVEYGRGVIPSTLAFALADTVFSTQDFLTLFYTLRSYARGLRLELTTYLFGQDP
Chain of Muscarinic acetylcholine receptor M2 (Homo sapiens) (P08172 whole entry): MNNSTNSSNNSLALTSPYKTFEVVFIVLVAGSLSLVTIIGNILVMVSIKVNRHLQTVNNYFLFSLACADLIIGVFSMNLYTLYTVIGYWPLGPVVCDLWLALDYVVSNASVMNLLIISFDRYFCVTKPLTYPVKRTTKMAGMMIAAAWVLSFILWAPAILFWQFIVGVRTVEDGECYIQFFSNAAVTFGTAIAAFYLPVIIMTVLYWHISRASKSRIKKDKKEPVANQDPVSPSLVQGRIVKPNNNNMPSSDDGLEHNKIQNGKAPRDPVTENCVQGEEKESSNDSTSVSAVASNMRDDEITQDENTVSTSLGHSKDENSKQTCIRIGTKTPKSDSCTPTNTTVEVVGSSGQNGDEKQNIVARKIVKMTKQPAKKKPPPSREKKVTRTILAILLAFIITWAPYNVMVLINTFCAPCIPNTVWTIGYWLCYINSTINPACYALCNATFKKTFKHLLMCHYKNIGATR
Chain of Adenosine receptor A1 (Homo sapiens) (P30542 whole entry): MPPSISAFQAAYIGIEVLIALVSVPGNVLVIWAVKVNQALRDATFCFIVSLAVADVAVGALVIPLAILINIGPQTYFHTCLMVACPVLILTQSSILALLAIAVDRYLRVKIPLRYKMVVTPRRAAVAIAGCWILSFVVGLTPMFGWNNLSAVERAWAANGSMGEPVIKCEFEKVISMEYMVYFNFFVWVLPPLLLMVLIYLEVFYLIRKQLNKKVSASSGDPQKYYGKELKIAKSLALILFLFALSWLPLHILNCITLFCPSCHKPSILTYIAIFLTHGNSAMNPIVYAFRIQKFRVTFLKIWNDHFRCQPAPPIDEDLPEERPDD
Chain of Kappa-type opioid receptor (Homo sapiens) (P41145 whole entry): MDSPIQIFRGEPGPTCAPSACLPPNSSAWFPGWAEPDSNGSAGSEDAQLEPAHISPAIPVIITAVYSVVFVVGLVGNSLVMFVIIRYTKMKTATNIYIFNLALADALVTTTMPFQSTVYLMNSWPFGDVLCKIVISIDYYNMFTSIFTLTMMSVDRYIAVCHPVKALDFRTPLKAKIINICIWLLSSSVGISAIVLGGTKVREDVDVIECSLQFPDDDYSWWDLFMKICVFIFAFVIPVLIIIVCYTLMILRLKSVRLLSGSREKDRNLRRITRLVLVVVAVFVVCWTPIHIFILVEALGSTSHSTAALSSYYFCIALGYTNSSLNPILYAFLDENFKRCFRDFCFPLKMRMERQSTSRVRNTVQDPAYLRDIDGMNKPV
Chain of 5-hydroxytryptamine receptor 1B (Homo sapiens) (P28222 whole entry): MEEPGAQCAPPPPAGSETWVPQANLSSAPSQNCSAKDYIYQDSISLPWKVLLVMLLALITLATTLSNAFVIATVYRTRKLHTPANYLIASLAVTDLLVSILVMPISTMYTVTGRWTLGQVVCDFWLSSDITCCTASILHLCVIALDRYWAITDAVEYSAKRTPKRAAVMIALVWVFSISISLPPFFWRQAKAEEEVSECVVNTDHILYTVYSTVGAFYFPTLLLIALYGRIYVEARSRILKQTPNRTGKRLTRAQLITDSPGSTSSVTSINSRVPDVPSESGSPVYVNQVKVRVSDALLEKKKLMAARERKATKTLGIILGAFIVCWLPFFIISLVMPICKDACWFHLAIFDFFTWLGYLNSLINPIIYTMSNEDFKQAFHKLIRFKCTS
Chain of Sodium-dependent noradrenaline transporter (Homo sapiens) (P23975 whole entry): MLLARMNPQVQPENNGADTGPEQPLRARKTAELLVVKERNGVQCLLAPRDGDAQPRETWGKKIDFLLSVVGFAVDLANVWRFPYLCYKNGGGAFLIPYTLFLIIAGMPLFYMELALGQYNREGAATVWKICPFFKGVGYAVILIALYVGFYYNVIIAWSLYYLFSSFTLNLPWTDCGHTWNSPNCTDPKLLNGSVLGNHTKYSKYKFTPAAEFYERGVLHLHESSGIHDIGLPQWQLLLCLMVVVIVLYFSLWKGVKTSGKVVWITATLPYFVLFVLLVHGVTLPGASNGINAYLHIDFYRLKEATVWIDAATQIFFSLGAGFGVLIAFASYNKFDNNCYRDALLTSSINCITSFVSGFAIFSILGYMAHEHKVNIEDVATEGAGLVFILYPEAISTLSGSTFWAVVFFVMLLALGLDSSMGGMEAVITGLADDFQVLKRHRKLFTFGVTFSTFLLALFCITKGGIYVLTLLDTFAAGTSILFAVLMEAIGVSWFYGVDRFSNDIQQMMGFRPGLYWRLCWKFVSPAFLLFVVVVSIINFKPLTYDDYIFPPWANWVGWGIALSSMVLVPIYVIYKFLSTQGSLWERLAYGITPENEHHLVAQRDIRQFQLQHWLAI
Chain of 5-hydroxytryptamine receptor 2A (Homo sapiens) (P28223 whole entry): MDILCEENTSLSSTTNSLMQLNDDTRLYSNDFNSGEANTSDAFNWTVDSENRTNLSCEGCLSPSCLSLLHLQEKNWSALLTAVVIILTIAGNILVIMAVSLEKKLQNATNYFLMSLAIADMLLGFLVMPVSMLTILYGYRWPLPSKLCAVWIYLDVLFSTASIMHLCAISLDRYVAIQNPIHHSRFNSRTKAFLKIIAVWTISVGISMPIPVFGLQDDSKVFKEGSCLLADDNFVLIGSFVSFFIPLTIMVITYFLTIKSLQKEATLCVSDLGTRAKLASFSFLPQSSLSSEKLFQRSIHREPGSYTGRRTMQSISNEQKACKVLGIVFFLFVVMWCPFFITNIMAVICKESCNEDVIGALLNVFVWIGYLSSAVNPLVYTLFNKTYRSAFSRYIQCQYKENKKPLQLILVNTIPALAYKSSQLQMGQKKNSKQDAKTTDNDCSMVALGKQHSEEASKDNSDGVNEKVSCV
Chain of D(1A) dopamine receptor (Homo sapiens) (P21728 whole entry): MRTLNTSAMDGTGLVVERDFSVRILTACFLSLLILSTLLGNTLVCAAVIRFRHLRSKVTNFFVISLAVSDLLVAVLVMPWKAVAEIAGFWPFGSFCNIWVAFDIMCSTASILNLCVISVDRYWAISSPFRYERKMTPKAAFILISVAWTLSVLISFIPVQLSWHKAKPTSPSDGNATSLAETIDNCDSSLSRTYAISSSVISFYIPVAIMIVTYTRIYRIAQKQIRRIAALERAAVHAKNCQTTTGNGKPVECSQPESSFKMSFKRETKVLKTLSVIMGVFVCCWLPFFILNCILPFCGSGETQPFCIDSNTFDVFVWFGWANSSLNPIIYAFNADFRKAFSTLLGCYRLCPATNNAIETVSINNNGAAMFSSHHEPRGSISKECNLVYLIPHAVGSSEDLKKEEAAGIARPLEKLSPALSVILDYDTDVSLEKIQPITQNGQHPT
Chain of Histamine H1 receptor (Homo sapiens) (P35367 whole entry): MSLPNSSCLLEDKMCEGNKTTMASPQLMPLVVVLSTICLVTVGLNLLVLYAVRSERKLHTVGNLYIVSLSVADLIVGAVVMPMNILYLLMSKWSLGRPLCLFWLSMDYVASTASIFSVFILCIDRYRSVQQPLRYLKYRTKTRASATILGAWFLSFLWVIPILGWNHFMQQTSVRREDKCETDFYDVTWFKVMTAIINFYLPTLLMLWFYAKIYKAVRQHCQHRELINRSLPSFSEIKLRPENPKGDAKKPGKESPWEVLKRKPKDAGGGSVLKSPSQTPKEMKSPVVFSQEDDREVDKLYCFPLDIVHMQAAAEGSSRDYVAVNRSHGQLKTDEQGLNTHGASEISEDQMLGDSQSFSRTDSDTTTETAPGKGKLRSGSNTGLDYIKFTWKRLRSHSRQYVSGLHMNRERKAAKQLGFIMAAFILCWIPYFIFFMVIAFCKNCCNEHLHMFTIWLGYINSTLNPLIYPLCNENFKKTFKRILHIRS
Chain of Sodium-dependent dopamine transporter (Homo sapiens) (Q01959 whole entry): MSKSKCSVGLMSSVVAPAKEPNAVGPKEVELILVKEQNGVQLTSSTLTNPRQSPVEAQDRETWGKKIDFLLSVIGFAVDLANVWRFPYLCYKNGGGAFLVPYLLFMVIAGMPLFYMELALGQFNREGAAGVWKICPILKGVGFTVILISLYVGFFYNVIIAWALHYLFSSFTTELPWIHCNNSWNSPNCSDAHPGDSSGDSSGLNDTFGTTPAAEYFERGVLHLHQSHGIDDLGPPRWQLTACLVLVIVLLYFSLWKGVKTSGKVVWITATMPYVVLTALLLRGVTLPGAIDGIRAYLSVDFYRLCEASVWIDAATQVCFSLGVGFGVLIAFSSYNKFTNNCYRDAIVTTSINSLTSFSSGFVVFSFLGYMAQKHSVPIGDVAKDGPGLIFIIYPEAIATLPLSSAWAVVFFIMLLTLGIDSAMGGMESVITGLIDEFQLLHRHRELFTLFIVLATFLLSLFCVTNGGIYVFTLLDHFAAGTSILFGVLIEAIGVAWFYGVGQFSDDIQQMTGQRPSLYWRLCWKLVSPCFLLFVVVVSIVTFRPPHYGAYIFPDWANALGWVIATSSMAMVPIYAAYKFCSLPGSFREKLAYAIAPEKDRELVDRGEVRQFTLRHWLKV

For `CCc1nc2ccc(CN3CCC(NC(=O)c4cc(=O)c5ccc(F)cc5o4)CC3)cc2o1`, the IC50 – broadly, the midpoint of a concentration-inhibition curve – in data set [1] is 1270 nM; in [2], > 10000 nM; in data set [3], 26700 nM. Moreover, the selectivity ratio on hERG versus MCH receptor is 2.
In the same order, the values of `Cn1c(=O)ccc2ccc(CN3CCC(NC(=O)c4cc(=O)c5ccc(F)cc5o4)CC3)cc21` are 3 nM, 44 nM, 47400 nM and 1030.
On to `O=C(NC1CCN(Cc2ccc3c(c2)OCO3)CC1)c1cc(=O)c2ccc(F)cc2o1`, for which the inhibition (in general, the change of the read-out against control, counted positive when it falls) in [4] was 21%; in [5], 42%; in data set [6] it was 48%; in [7], 55%; in data set [8], 43%; in [9], 48%. Also, the inhibition in data set [10] is 16%; in data set [11] it was -6%; in data set [12], 17%; in [13], 8%; in data set [14] it was 65%; in [15], 66%. In addition, the inhibition in [16] is 26%; in [17], 104%; in data set [18], 32%; in data set [19], 18%. At Cytochrome P450 3A4, the IC50 was found to be 23500 nM. For the same compound, the inhibition at 10 µM at L-type calcium channel was found to be 31%.
`O=C(NC1CCN(Cc2ccc3ncoc3c2)CC1)c1cc(=O)c2ccc(F)cc2o1`: the IC50 stood at 10 nM in data set [1] and 106 nM in [2].
Turning to `CC(=O)Nc1cccc(CN2CCC(NC(=O)c3cc(=O)c4ccc(F)cc4o3)CC2)c1`, the IC50 in [1] turned out to be 47 nM; in [2] it was 551 nM.
In the case of `CC(=O)Nc1ccc(CN2CCC(NC(=O)c3cc(=O)c4ccc(F)cc4o3)CC2)cc1`, the 50% inhibitory concentration (IC50) in data set [2] is > 10000 nM.
As to `O=C(NC1CCN(Cc2ccc3ccc(=O)oc3c2)CC1)c1cc(=O)c2ccc(F)cc2o1`, the inhibition is 16% in data set [4]; 15% in [5]; 25% in data set [6]; 16% in data set [7]; 7% in data set [8]; 45% in [9]. Further, the inhibition in data set [10] is 21%; in data set [11], 5%; in data set [12], -10%; in data set [13], 11%; in [14] it was 36%; in data set [15], 43%. The inhibition in data set [16] was found to be 67%; in data set [17], 37%; in data set [18], 13%; in data set [20] it was 17%; in data set [21], 72%; in data set [19], 28%. The IC50 in data set [1] is 1 nM; in data set [2], 46 nM. The inhibition at 10 µM at L-type calcium channel was 10%.
Turning to `O=C(NC1CCN(Cc2ccc3cc[nH]c3c2)CC1)c1cc(=O)c2ccc(F)cc2o1`, the results for the IC50 in [1] and in [2] were 5 nM and 66 nM, respectively.
Turning to `O=C1COc2cc(CN3CCC(NC(=O)c4cc(=O)c5ccc(F)cc5o4)CC3)ccc2N1`, the concentration for half-maximal inhibition (IC50) in data set [1] is 166 nM; in data set [2], 2410 nM.
In the same order, the values of `O=C(NC1CCN(Cc2ccc3oc(=O)[nH]c3c2)CC1)c1cc(=O)c2ccc(F)cc2o1` are 43 nM and 569 nM.
